This is an account of results in ChEMBL document CHEMBL1240447, “Synthesis and bioactivity of sphingosine kinase inhibitors and their novel aspirinyl conjugated analogs” (Eur J Med Chem, 2010).

The source made the active and inactive calls. The calls are words filed in the database; no cut-off is given here.

Data set [1] addresses Sphingosine kinase 1 (Homo sapiens) (UniProt Q9NYA1). The experiment in a line: Inhibition of Sphingosine kinase 1 in human HeLa cells at >=5 uM pre-incubated for 24 hrs. Format: cell-based. The essentials: (§1)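 HeLa cells preincubated 24 h with compound or DMSO; cytosol (100,000g supernatant) at 10 µg protein incubated with 50 µM D-erythro-sphingosine, 200 µM ATP plus [γ-32P]ATP in pH 7.4 Tris buffer, 30 min, 37 °C; S1P resolved by TLC and quantified by scintillation counting; triplicate.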

Data set [2] deals with Serum. The experiment in a line: Metabolic stability of the compound in fetal bovine serum assessed as conversion of SKI-2 after 72 hrs by HPLC analysis. Format: ADME, cell-free, Bos taurus. The note with it: cattle. In short, it runs like this:
(§2)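 Compound in DMSO, 1 mg/mL, added to 5 mL DMEM with 10% FBS (no cells) and shaken at 37 °C; samples at 0, 2, 16 and 72 h filtered and run on C18 HPLC; conjugate remaining and released parent SKI expressed as percentages of peak areas per time point.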

A short description of data set [3]: Cytotoxicity against human MCF10A cells after 72 hrs by SRB assay. The note with it: MCF-10A. In kind it is cell-based.
Data set [4] can be described thus: Cytotoxicity against human H441 cells after 72 hrs by SRB assay. Format: functional, cell-based. The settings on record: NCI-H441, 72 h. In general terms: The SRB assay estimates cell density from bound dye.
Another data set concerns NCI-H460. The experiment in a line: Cytotoxicity against human H460 cells after 72 hrs by SRB assay. Format: functional, cell-based. The note with it: NCI-H460, 72 h.
The next data set deals with MEF. The experiment in a line: Cytotoxicity against MEF after 72 hrs by SRB assay. In kind it is cell-based. The settings on record: Mus musculus.
The nature of data set [5]: Metabolic stability of the compound in fetal bovine serum assessed as compound remaining after 72 hrs by HPLC analysis. Format: ADME, cell-free, Bos taurus. The settings on record: cattle, read-out: Stability. The essentials:
as §2

The test system of a further data set is A549. The experiment in a line: Cytotoxicity against human A549 cells after 72 hrs by SRB assay. The note with it: A549, 72 h. Format: functional, cell-based.
In another data set the test system is NCI-H226. Briefly: Cytotoxicity against human NCI-H226 cells after 72 hrs by SRB assay. In kind it is functional, cell-based. The note with it: NCI-H226, 72 h.
The nature of data set [6]: Cytotoxicity against human U87MG cells after 72 hrs by SRB assay. In kind it is functional, cell-based, U-87MG ATCC. The settings on record: U-87 MG.
In data set [7] the test system is Serum. The experiment in a line: Metabolic stability of the compound in fetal bovine serum assessed as conversion of SKI-2 after 2 hrs by HPLC analysis. Format: ADME, cell-free, Bos taurus. The settings on record: cattle. In short, it runs like this:
as §2

A further data set concerns MIA PaCa-2. The experiment in a line: Cytotoxicity against human MIAPaCa2 cells after 72 hrs by SRB assay. Format: functional, cell-based. The note with it: MIA PaCa-2, 72 h.
The subject of data set [8] is Serum. The experiment in a line: Metabolic stability of the compound in fetal bovine serum assessed as conversion of SKI-2 after 16 hrs by HPLC analysis. Format: ADME, cell-free, Bos taurus. The settings on record: cattle. In short, it runs like this: as §2
In data set [9] the target is Sphingosine kinase 1 (Homo sapiens) (UniProt Q9NYA1). Briefly: Inhibition of Sphingosine kinase 1 in human HeLa cells at 1.25 uM pre-incubated for 24 hrs. Format: cell-based. In short, it runs like this:
as §1

A further data set deals with HeLa. The experiment in a line: Cytotoxicity against human HeLa cells after 72 hrs by SRB assay. In kind it is functional, cell-based.
In another data set the test system is MDA-MB-231. The experiment in a line: Cytotoxicity against human MDA-MB-231 cells after 72 hrs by SRB assay. The settings on record: MDA-MB-231, 72 h. In kind it is functional, cell-based.
Data set [10] can be described thus: Chemical stability of the compound assessed as compound remaining after 72 hrs by HPLC analysis. In kind it is physicochemical. The essentials: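 Compound in DMSO, 1 mg/mL, added to 5 mL serum-free DMEM (no cells) and shaken at 37 °C; samples taken at 0, 2, 16 and 72 h, filtered and analyzed by C18 HPLC; percentages of parent and conjugate peak areas calculated per time point.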

Data set [11] has as its system Serum. Briefly: Metabolic stability of the compound in fetal bovine serum assessed as conversion of SKI-1 after 16 hrs by HPLC analysis. Format: ADME, cell-free, Bos taurus. The settings on record: cattle. The essentials:
as §2

Data set [12] in a line: Half life in C3H-HEJ mouse serum at 60 mg/kg, ip up to 16 hrs by HPLC analysis. In kind it is ADME, organism-based. Details: dose 60 mg/kg, route intraperitoneal.

Chain of Sphingosine kinase 1 (Homo sapiens) (Q9NYA1 whole entry): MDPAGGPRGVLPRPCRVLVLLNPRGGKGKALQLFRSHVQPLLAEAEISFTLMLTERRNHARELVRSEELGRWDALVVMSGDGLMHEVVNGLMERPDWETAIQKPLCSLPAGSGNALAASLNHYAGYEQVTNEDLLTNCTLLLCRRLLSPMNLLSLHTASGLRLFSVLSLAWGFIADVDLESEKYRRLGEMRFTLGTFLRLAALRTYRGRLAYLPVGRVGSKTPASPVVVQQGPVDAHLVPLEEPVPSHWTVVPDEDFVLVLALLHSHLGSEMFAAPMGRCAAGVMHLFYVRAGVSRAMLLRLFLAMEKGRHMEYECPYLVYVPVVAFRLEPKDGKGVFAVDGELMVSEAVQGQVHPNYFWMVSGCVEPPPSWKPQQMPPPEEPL

For orientation: IC50 means the concentration at which inhibition is half-maximal. For the compound `CC(=O)Oc1ccccc1C(=O)Oc1ccc(Nc2nc(-c3ccc(Cl)cc3)cs2)cc1`, the outcome in [1] and in data set [9] was Active. The Stability in the data set with Serum [2] is given as 75%; with Serum [7], 15%; in the data set on Serum [8] it was 50%; in data set [10], “Stable”. Moreover, the IC50 in data set [3] was found to be 11.3 µM; in data set [4], 5.7 µM; in the data set with NCI-H460, 9.1 µM; in the data set with MEF, 9.4 µM; with A549 it was 5.9 µM; in the data set on NCI-H226, 6.7 µM. Also, the IC50 in data set [6] was 8.1 µM; in the data set on MIA PaCa-2, 8.7 µM; in the data set on HeLa, 11.2 µM; in the data set with MDA-MB-231, 8.4 µM. Moreover, the remaining at 72 h in data set [5] came to 25%.

A word on the half-life: it is the time in which the quantity being followed falls by half. Read a low half-life as rapid decline. `CC(=O)Oc1ccccc1C(=O)Oc1ccc2ccccc2c1/C=N/NC(=O)c1cc(-c2ccc3ccccc3c2)n[nH]1`: the outcome in data set [1] and in [9] was Active. Moreover, the IC50 in [3] was 2.6 µM; in [4], 0.6 µM; with NCI-H460, 1.2 µM; in the data set on MEF, 5.5 µM; in the data set on A549, 0.9 µM; with NCI-H226 it was 1.7 µM. Further, the IC50 in [6] came out at 1.5 µM; in the data set with MIA PaCa-2 it was 1.6 µM; in the data set on HeLa, 1 µM; in the data set with MDA-MB-231, 1.3 µM. Further, the Stability in the data set on Serum [11] is 80%; in data set [10] it was “Stable”. For the same compound, the half-life in data set [12] was 10 h.

For the compound `O=C(N/N=C/c1c(O)ccc2ccccc12)c1cc(-c2ccc3ccccc3c2)n[nH]1`, the IC50 amounted to 4.1 µM in [3]; 2 µM in data set [4]; 3.2 µM with NCI-H460; 5 µM in the data set with MEF; 3.8 µM in the data set on A549; 5.7 µM with NCI-H226. The IC50 came to 1 µM in data set [6], 4.8 µM in the data set on MIA PaCa-2, 1 µM in the data set on HeLa and 4.4 µM in the data set with MDA-MB-231. The compound further showed a half-life in data set [12] of 7 h.

Regarding `Oc1ccc(Nc2nc(-c3ccc(Cl)cc3)cs2)cc1`, the IC50 in [3] was found to be 14.5 µM; in data set [4], 8 µM; in the data set with NCI-H460, 9.2 µM; with MEF, 8.9 µM; in the data set with A549, 7.8 µM; with NCI-H226, 8.6 µM. Besides, the IC50 in data set [6] came to 10.7 µM; in the data set on MIA PaCa-2, 7.7 µM; in the data set with HeLa, 9.1 µM; in the data set on MDA-MB-231 it was 8.2 µM.
